ChEMBL document CHEMBL4699495, “Synthesis and biological evaluation of 5'-C-methyl nucleotide prodrugs for treating HCV infections” (Bioorg Med Chem Lett, 2020)

What was measured:
[1] = Therapeutic index, ratio of TC50 for human HuH-7-Luc/Neo-ET cells to EC50 for HCV infected in human HuH7-Luc/Neo-ET cells; type: toxicity
Procedure, shortened: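 Therapeutic index calculated as TC50/EC50. Both values came from Huh-7 Luc/Neo ET cells bearing an HCV genotype 1b replicon, and each was averaged from triplicate experiments.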

Hepatitis C virus = assay: Antiviral activity against HCV subtype 1b infected in human HuH-7-Luc/Neo-ET cells by luciferase replicon-reporter gene assay; type: functional, organism-based, Hepacivirus hominis
Procedure, shortened: (§1)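 HCV genotype 1b subgenomic replicon carried in Huh-7 Luc/Neo ET cells. Antiviral EC50 and cytotoxic TC50 were both determined in these cells. Each value is the average of triplicate experiments.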

[2] = Cytotoxicity against human HuH-7-Luc/Neo-ET cells; type: cell-based; details: read-out: TC50 (the source's name); procedure, shortened: as §1

| EC50 (Hepatitis C virus) [µM] | Compound | selectivity ratio [1] | CC50 [2] [µM] |
| --- | --- | --- | --- |
| 25.3 | CCCCCCCCCC(=O)Oc1ccc(COP(=O)(OCc2ccc(OC(=O)CCCCCCCCC)cc2)OP(=O)([O-])O[C@@H](C)[C@H]2O[C@@H](n3ccc(=O)[nH]c3=O)[C@](C)(O)[C@@H]2O)cc1.CCCC[N+](CCCC)(CCCC)CCCC | 3.29 | > 83.2 |
| 2.6 | CCCCCCCCCC(=O)Oc1ccc(COP(=O)(OCc2ccc(OC(=O)CCCCCCCCC)cc2)OP(=O)([O-])O[C@H](C)[C@H]2O[C@@H](n3ccc(=O)[nH]c3=O)[C@](C)(O)[C@@H]2O)cc1.CCCC[N+](CCCC)(CCCC)CCCC | > 38.5 | > 100 |
| 1.49 | CC(C)OC(=O)[C@H](C)N[P@@](=O)(Oc1ccccc1)O[C@H](C)[C@H]1O[C@@H](n2ccc(=O)[nH]c2=O)[C@](C)(O)[C@@H]1O | > 67.1 | > 100 |
| 7.75 | CC(C)OC(=O)[C@H](C)N[P@@](=O)(Oc1ccccc1)O[C@@H](C)[C@H]1O[C@@H](n2ccc(=O)[nH]c2=O)[C@](C)(O)[C@@H]1O | > 12.9 | > 100 |
| 0.04 | CCCCCCCCCC(=O)Oc1ccc(COP(=O)(OCc2ccc(OC(=O)CCCCCCCCC)cc2)OP(=O)([O-])OC[C@H]2O[C@@H](n3ccc(=O)[nH]c3=O)[C@](C)(O)[C@@H]2O)cc1.CCCC[N+](CCCC)(CCCC)CCCC | > 2590 | > 100 |

| Compound | EC50 (Hepatitis C virus) [µM] | selectivity ratio [1] | CC50 [2] [µM] |
| --- | --- | --- | --- |
| CC(C)OC(=O)[C@H](C)N[P@](=O)(OC[C@H]1O[C@@H](n2ccc(=O)[nH]c2=O)[C@](C)(O)[C@@H]1O)Oc1ccccc1 | 0.03 | 2780 | 85.6 |
| CC(C)OC(=O)[C@H](C)N[P@](=O)(OC[C@H]1O[C@@H](n2ccc(=O)[nH]c2=O)[C@](C)(F)[C@@H]1O)Oc1ccccc1 [SOFOSBUVIR] | 0.03 | > 29.2 | > 1 |
